Data from the M2OR odorant receptor database.

Columns and labels:
UniProt Q9WVD9 = details: stereoisomer not certain
Method in brief: (§1)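 Each receptor–molecule pair is labelled responsive or non-responsive (inactive) according to whether the original authors judged the measured signal statistically different from baseline. The data were taken from the main text and supplementary material of published papers and checked for typos and inconsistencies. Assay methods differed by source, with transient luciferase assays in mammalian cell lines being common.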

UniProt Q9WVN5 = molecular target: T1, UniProt Q9WVN5; details: stereoisomer not certain
T1 sequence (whole entry): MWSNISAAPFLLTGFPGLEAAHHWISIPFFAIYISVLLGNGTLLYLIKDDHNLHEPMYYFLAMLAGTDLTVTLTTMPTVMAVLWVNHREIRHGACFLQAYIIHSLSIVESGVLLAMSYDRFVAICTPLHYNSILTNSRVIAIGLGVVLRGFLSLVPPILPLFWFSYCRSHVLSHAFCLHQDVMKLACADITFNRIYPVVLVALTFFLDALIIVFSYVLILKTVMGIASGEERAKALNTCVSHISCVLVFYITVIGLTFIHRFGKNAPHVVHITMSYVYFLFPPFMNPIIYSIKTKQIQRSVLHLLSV
Method in brief: as §1
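Note: active if original authors judged signal statistically different from baseline.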

Chain of UniProt Q9WVD9 (Q9WVD9 as listed by the source): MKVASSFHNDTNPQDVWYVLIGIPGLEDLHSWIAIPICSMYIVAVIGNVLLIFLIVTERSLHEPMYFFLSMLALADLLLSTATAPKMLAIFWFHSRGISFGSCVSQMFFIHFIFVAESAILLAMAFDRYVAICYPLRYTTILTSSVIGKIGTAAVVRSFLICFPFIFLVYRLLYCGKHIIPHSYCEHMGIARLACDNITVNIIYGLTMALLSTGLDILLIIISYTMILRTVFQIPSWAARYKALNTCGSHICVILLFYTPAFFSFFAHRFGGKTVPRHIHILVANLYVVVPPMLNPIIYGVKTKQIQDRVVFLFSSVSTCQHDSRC

## CCCCCC(=O)CC
UniProt Q9WVD9
  odorant receptor agonist call: inactive
UniProt Q9WVN5
  odorant receptor agonist call: inactive

## C=C(C)C1CCC(C)C(=O)C1 (stereo not drawn)
UniProt Q9WVD9
  odorant receptor agonist call: inactive
UniProt Q9WVN5
  odorant receptor agonist call: inactive

## CCCCCCC(=O)[O-].[H+]
UniProt Q9WVD9
  odorant receptor agonist call: active
UniProt Q9WVN5
  odorant receptor agonist call: active

## CC(=O)OCC=C(C)C
UniProt Q9WVD9
  odorant receptor agonist call: inactive
UniProt Q9WVN5
  odorant receptor agonist call: inactive

## CCCCCCCCCS
UniProt Q9WVD9
  odorant receptor agonist call: inactive
UniProt Q9WVN5
  odorant receptor agonist call: inactive

## CCCCCCC(C)=O
UniProt Q9WVD9
  odorant receptor agonist call: inactive
UniProt Q9WVN5
  odorant receptor agonist call: inactive

## CCCCC(=O)O
UniProt Q9WVD9
  odorant receptor agonist call: inactive
UniProt Q9WVN5
  odorant receptor agonist call: active

## CC(=O)OCc1ccccc1
UniProt Q9WVD9
  odorant receptor agonist call: inactive
UniProt Q9WVN5
  odorant receptor agonist call: inactive

## CCCCOC(=O)C(C)OC(=O)CCC (stereo not drawn)
UniProt Q9WVD9
  odorant receptor agonist call: inactive
UniProt Q9WVN5
  odorant receptor agonist call: inactive

## CCCCCCCCC(=O)O
UniProt Q9WVD9
  odorant receptor agonist call: inactive
UniProt Q9WVN5
  odorant receptor agonist call: inactive

## CC(C)=CCCC(C)=CCO
UniProt Q9WVD9
  odorant receptor agonist call: inactive
UniProt Q9WVN5
  odorant receptor agonist call: inactive

## CCCCCCCO
UniProt Q9WVD9
  odorant receptor agonist call: inactive
UniProt Q9WVN5
  odorant receptor agonist call: inactive

## CCCCCC1=C(C)CCC1=O
UniProt Q9WVD9
  odorant receptor agonist call: inactive
UniProt Q9WVN5
  odorant receptor agonist call: inactive

## CCCCCCO
UniProt Q9WVD9
  odorant receptor agonist call: inactive
UniProt Q9WVN5
  odorant receptor agonist call: inactive

## CCCCCCCCCC(=O)[O-].[H+]
UniProt Q9WVD9
  odorant receptor agonist call: inactive
UniProt Q9WVN5
  odorant receptor agonist call: inactive

## CCOC(=O)C(C)C
UniProt Q9WVD9
  odorant receptor agonist call: inactive
UniProt Q9WVN5
  odorant receptor agonist call: inactive

## CCCCCCOC(C)=O
UniProt Q9WVD9
  odorant receptor agonist call: inactive
UniProt Q9WVN5
  odorant receptor agonist call: inactive

## CCCCCC=O
UniProt Q9WVD9
  odorant receptor agonist call: inactive
UniProt Q9WVN5
  odorant receptor agonist call: active

## CCCCCO
UniProt Q9WVD9
  odorant receptor agonist call: inactive
UniProt Q9WVN5
  odorant receptor agonist call: inactive

## COc1cc(C(=O)O)ccc1O
UniProt Q9WVD9
  odorant receptor agonist call: inactive
UniProt Q9WVN5
  odorant receptor agonist call: inactive

## c1ccccc1
UniProt Q9WVD9
  odorant receptor agonist call: inactive
UniProt Q9WVN5
  odorant receptor agonist call: inactive

## CCCCOC=O
UniProt Q9WVD9
  odorant receptor agonist call: inactive
UniProt Q9WVN5
  odorant receptor agonist call: inactive

## CCC(C(=O)O)c1ccccc1 (stereo not drawn)
UniProt Q9WVD9
  odorant receptor agonist call: inactive
UniProt Q9WVN5
  odorant receptor agonist call: inactive

## CCCCCCCCO
UniProt Q9WVD9
  odorant receptor agonist call: inactive
UniProt Q9WVN5
  odorant receptor agonist call: inactive

## C=CCOC(=O)CCCCCC
UniProt Q9WVD9
  odorant receptor agonist call: inactive
UniProt Q9WVN5
  odorant receptor agonist call: inactive

## O=c1ccc2ccccc2o1
UniProt Q9WVD9
  odorant receptor agonist call: inactive
UniProt Q9WVN5
  odorant receptor agonist call: inactive

## CC(C)=CCCC(C)CCO (stereo not drawn)
UniProt Q9WVD9
  odorant receptor agonist call: inactive
UniProt Q9WVN5
  odorant receptor agonist call: inactive

## O=C1CCOc2ccccc21
UniProt Q9WVD9
  odorant receptor agonist call: inactive
UniProt Q9WVN5
  odorant receptor agonist call: inactive

## CC(=O)Oc1ccccc1
UniProt Q9WVD9
  odorant receptor agonist call: inactive
UniProt Q9WVN5
  odorant receptor agonist call: inactive

## CCCCCCCC(=O)[O-].[H+]
UniProt Q9WVD9
  odorant receptor agonist call: inactive
UniProt Q9WVN5
  odorant receptor agonist call: inactive

## O=C1Cc2ccccc2O1
UniProt Q9WVD9
  odorant receptor agonist call: inactive
UniProt Q9WVN5
  odorant receptor agonist call: active

## CCC(=O)C(=O)CC
UniProt Q9WVD9
  odorant receptor agonist call: inactive
UniProt Q9WVN5
  odorant receptor agonist call: inactive

## CCCCCOC(=O)CCCCC
UniProt Q9WVD9
  odorant receptor agonist call: inactive
UniProt Q9WVN5
  odorant receptor agonist call: inactive

## CCCCC(C)=O
UniProt Q9WVD9
  odorant receptor agonist call: inactive
UniProt Q9WVN5
  odorant receptor agonist call: inactive

## CCCCCCCCCCO
UniProt Q9WVD9
  odorant receptor agonist call: inactive
UniProt Q9WVN5
  odorant receptor agonist call: inactive

## CCCCCCCC(C)=O
UniProt Q9WVD9
  odorant receptor agonist call: inactive
UniProt Q9WVN5
  odorant receptor agonist call: inactive

## CCC(=O)O
UniProt Q9WVD9
  odorant receptor agonist call: inactive
UniProt Q9WVN5
  odorant receptor agonist call: inactive

## CCCCCCCCCO
UniProt Q9WVD9
  odorant receptor agonist call: inactive
UniProt Q9WVN5
  odorant receptor agonist call: inactive

## CC12CCC(CC1=O)C2(C)C (stereo not drawn)
UniProt Q9WVD9
  odorant receptor agonist call: inactive
UniProt Q9WVN5
  odorant receptor agonist call: inactive

## O=C(c1ccccc1)c1ccccc1
UniProt Q9WVD9
  odorant receptor agonist call: inactive
UniProt Q9WVN5
  odorant receptor agonist call: inactive

## CCCCC(=O)CC
UniProt Q9WVD9
  odorant receptor agonist call: inactive
UniProt Q9WVN5
  odorant receptor agonist call: inactive

## CCCC(C)=O
UniProt Q9WVD9
  odorant receptor agonist call: inactive
UniProt Q9WVN5
  odorant receptor agonist call: inactive

## CCCC(=O)C(C)=O
UniProt Q9WVD9
  odorant receptor agonist call: inactive
UniProt Q9WVN5
  odorant receptor agonist call: inactive

## CCCCCCCCS
UniProt Q9WVD9
  odorant receptor agonist call: inactive
UniProt Q9WVN5
  odorant receptor agonist call: inactive
